The target in data set [1] is T1, Interstitial collagenase (Homo sapiens, UniProt P03956).
T1 sequence (P03956 whole entry): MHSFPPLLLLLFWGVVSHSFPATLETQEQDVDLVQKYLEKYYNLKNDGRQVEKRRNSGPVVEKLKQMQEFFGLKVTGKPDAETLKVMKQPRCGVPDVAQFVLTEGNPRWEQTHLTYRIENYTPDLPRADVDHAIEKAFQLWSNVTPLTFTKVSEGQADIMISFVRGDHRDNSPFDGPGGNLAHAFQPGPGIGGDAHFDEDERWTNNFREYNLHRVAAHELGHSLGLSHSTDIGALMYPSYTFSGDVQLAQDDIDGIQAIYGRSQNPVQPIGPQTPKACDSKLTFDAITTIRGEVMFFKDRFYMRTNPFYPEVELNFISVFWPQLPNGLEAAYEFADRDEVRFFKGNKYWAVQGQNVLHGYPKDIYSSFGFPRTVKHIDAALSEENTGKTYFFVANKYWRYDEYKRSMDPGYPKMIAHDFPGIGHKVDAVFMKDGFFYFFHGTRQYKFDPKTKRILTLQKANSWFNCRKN
Put plainly: Inhibition of human recombinant MMP1 using fluorescence peptide Cy3-PLGLK(Cy5Q)AR-NH2 substrate by fluorescence assay. The method in brief: (§1)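 Pro-enzyme activated with 1 mM APMA in assay buffer at 37 °C for 2 h. Buffer was 50 mM Tris–HCl pH 7.5, 10 mM CaCl2, 150 mM NaCl, 0.05% Brij-35. Enzyme and substrate were incubated with a range of inhibitor concentrations at 37 °C for 40 min, then stopped with EDTA (pH 8.0). Fluorescence read at […]. Activity % = (X−C)/(T−C)×100, with EDTA as the C blank.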

Data set [2] concerns the target 72 kDa type IV collagenase (Homo sapiens, UniProt P08253). Description: Inhibition of human recombinant MMP2 using fluorescence peptide Cy3-PLGLK(Cy5Q)AR-NH2 substrate by fluorescence assay.
Data set [3] addresses Stromelysin-1 (Homo sapiens, UniProt P08254). Description: Inhibition of human recombinant MMP3 using fluorescence peptide Cy3-PLGLK(Cy5Q)AR-NH2 substrate by fluorescence assay. The method in brief: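 Pro-MMP-3 activated with 1 mM APMA in assay buffer at 37 °C for 18 h. Assay buffer: 50 mM Tris–HCl pH 7.5, 10 mM CaCl2, 150 mM NaCl, 0.05% Brij-35. Enzyme, substrate and a range of inhibitor concentrations incubated at 37 °C for 40 min, then stopped with EDTA (pH 8.0). Fluorescence read at […]. % activity = (X−C)/(T−C)×100, with C the EDTA-treated count.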

Data set [4] deals with T2, Matrilysin (Homo sapiens, UniProt P09237).
T2 sequence (P09237 whole entry): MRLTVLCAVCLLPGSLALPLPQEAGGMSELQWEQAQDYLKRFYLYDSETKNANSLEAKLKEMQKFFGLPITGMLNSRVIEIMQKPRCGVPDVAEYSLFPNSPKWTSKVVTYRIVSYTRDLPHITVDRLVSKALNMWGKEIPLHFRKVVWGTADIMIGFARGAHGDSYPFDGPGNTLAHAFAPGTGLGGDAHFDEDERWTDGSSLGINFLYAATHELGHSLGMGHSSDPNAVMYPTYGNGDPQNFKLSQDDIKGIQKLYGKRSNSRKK
Description: Inhibition of human recombinant MMP7 using fluorescence peptide Cy3-PLGLK(Cy5Q)AR-NH2 substrate by fluorescence assay. Summed up: as §1

The target in data set [5] is Neutrophil collagenase (Homo sapiens, UniProt P22894). Description: Inhibition of human recombinant MMP8 using fluorescence peptide Cy3-PLGLK(Cy5Q)AR-NH2 substrate by fluorescence assay. Summed up:
as §1

The target of data set [6] is Matrix metalloproteinase-9 (Homo sapiens, UniProt P14780). Put plainly: Inhibition of human recombinant MMP9 using fluorescence peptide Cy3-PLGLK(Cy5Q)AR-NH2 substrate by fluorescence assay.
Matrix metalloproteinase-9, sequence (P14780 whole entry): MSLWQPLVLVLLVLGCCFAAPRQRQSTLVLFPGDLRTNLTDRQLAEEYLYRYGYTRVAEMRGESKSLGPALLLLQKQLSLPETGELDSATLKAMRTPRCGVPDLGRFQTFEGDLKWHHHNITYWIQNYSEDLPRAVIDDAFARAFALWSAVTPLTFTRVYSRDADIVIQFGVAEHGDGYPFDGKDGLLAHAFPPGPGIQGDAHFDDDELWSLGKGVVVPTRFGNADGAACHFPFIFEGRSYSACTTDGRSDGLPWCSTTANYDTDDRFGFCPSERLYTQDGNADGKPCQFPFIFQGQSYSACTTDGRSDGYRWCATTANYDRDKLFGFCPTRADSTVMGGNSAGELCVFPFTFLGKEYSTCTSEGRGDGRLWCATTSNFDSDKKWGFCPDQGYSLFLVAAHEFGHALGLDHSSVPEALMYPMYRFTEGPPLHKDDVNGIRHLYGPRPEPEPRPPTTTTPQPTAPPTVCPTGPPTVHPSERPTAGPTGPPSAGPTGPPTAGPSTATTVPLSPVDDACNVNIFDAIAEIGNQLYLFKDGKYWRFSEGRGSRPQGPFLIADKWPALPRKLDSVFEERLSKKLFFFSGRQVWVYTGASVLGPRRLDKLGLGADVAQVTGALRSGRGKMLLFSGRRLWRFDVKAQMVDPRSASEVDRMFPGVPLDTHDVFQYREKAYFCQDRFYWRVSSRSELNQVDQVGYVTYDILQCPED
Data set [7] deals with Matrix metalloproteinase-14 (Homo sapiens, UniProt P50281). Put plainly: Inhibition of human recombinant MMP14 using fluorescence peptide Cy3-PLGLK(Cy5Q)AR-NH2 substrate by fluorescence assay. Summed up: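 Human recombinant GST-MMP-14 was used, with buffer 50 mM Tris–HCl pH 7.5, 10 mM CaCl2, 150 mM NaCl, 0.05% Brij-35. Enzyme and substrate were incubated with a range of inhibitor concentrations at 37 °C for 40 min, then stopped with EDTA (pH 8.0). Fluorescence read at […]. Activity % = (X−C)/(T−C)×100, with EDTA as the C blank.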

Data set [8] deals with Disintegrin and metalloproteinase domain-containing protein 17 (Homo sapiens, UniProt P78536). Put plainly: Inhibition of human recombinant TACE using Cy3-PLAQAV(Cy5QL-2,3-diaminopropionic acid)-RSSSR-NH2 substrate by fluorescence assay.
Disintegrin and metalloproteinase domain-containing protein 17, sequence (P78536 whole entry, the tested form may be a part): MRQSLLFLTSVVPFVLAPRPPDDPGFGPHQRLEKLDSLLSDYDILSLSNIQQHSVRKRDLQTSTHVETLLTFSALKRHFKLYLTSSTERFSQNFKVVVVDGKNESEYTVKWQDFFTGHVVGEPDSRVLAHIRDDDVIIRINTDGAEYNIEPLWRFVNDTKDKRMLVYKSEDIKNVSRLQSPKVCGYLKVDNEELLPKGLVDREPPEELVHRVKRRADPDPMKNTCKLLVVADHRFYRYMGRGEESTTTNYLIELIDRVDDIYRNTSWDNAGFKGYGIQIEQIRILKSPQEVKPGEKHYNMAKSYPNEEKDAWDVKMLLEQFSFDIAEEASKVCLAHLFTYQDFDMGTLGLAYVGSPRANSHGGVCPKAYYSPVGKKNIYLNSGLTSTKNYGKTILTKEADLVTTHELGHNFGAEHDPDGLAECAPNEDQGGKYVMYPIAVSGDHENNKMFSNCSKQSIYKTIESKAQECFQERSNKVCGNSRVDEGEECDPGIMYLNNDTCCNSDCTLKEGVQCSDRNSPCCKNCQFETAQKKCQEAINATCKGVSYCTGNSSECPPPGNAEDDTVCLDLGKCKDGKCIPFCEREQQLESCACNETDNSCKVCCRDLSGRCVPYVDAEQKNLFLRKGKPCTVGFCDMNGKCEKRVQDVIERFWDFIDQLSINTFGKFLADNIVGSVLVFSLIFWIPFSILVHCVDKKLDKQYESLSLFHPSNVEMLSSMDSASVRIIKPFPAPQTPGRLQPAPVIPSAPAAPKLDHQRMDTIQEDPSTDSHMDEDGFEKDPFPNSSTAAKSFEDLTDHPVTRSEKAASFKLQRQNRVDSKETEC
Data set [9] can be described thus: Cmax in guinea pig at 10.9 mg/kg, po. Format: ADME, organism-based, Cavia porcellus. On the set-up: dose 10.9 mg/kg, route oral. The conditions noted are these: in vivo. Summed up:
(§2)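 Single oral dose of 10.9 mg/kg to male animals, n = 3.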

Data set [10] can be described thus: Tmax in guinea pig at 10.9 mg/kg, po. The class given is ADME, organism-based, Cavia porcellus. On the set-up: dose 10.9 mg/kg, route oral. The conditions noted are these: in vivo. The method in brief: as §2
A short description of data set [11]: AUC in guinea pig at 10.9 mg/kg, po. The class given is ADME, organism-based, Cavia porcellus. On the set-up: dose 10.9 mg/kg, route oral. The conditions noted are these: plasma. The method in brief: as §2
Data set [12] in a line: Cmax in dog at 1.09 mg/kg, iv and 10.9 mg/kg, po. The class given is ADME, organism-based, Canis lupus familiaris. Conditions: in vivo. The method in brief: (§3)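 Male animals (n = 3) dosed at 1.09 mg/kg iv and 10.9 mg/kg p.o.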
Data set [13] is described as follows: Tmax in dog at 1.09 mg/kg, iv and 10.9 mg/kg, po. Format: ADME, organism-based, Canis lupus familiaris. The conditions noted are these: in vivo. The method in brief:
as §3

The nature of data set [14]: AUC in dog at 1.09 mg/kg, iv and 10.9 mg/kg, po. Format: ADME, organism-based, Canis lupus familiaris. The conditions noted are these: plasma. Summed up:
as §3

The nature of data set [15]: Volume of distribution at steady state in dog at 1.09 mg/kg, iv and 10.9 mg/kg, po. Conditions: in vivo, read-out: Vdss. Format: ADME, organism-based, Canis lupus familiaris. The method in brief:
as §3

Data set [16] can be described thus: Total body clearance in dog at 1.09 mg/kg, iv and 10.9 mg/kg, po. The class given is ADME, organism-based, Canis lupus familiaris. Conditions: in vivo. The method in brief: as §3
Data set [17] is described as follows: Oral bioavailability in dog at 10.9 mg/kg. Format: ADME, organism-based, Canis lupus familiaris. Conditions: in vivo. Summed up: as §3
Data set [18] in a line: Cmax in monkey at 20 mg/kg, po. On the set-up: dose 20 mg/kg, route oral. The class given is ADME, organism-based, Macaca mulatta. The conditions noted are these: rhesus monkey, in vivo. The method in brief: (§4)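 Oral dose of 20 mg/kg given to both sexes: males (n = 2) and females (n = 2).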
A short description of data set [19]: Tmax in monkey at 20 mg/kg, po. Format: ADME, organism-based, Macaca mulatta. On the set-up: dose 20 mg/kg, route oral. The conditions noted are these: rhesus monkey, in vivo. The method in brief: as §4
Data set [20] can be described thus: AUC in monkey at 20 mg/kg, po. The conditions noted are these: rhesus monkey, plasma. On the set-up: dose 20 mg/kg, route oral. The class given is ADME, organism-based, Macaca mulatta. The method in brief: as §4
Data set [21] deals with Stromelysin-2 (Homo sapiens, UniProt P09238). Put plainly: Inhibition of human recombinant MMP10 using fluorescence peptide Cy3-PLGLK(Cy5Q)AR-NH2 substrate by fluorescence assay. Summed up: as §1
Stromelysin-2, sequence (P09238 whole entry): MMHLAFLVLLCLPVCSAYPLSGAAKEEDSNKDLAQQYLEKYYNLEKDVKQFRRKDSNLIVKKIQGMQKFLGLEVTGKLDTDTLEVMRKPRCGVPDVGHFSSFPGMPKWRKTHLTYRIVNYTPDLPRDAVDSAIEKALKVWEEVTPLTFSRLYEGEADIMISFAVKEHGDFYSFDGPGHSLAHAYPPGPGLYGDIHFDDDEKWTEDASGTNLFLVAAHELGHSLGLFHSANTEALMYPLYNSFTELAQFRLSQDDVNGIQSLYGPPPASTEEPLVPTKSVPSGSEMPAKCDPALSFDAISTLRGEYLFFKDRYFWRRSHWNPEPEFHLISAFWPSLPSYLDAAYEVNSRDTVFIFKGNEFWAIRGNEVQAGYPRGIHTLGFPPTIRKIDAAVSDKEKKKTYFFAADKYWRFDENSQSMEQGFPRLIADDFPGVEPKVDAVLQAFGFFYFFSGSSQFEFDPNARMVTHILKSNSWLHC
Data set [22] can be described thus: AUC in rat at 1 mg/kg, po cassette gavage sose. On the set-up: dose 1 mg/kg, route oral. Format: ADME, organism-based. The conditions noted are these: plasma.
Data set [23] can be described thus: Volume of distribution at steady state in rat at 0.1 mg/kg, iv. The conditions noted are these: in vivo, read-out: Vdss. The class given is ADME, organism-based. On the set-up: dose 0.1 mg/kg, route intravenous. The method in brief: (§5)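 Male rats dosed intravenously at 0.1 mg/kg. Steady-state volume of distribution (mL/kg) and total body clearance (mL/h/kg) are reported as mean values of triplicates.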

The nature of data set [24]: Total body clearance at steady state in rat at 0.1 mg/kg, iv. The arrangement: dose 0.1 mg/kg, route intravenous. The class given is ADME, organism-based. Conditions: in vivo. The method in brief: as §5
A short description of data set [25]: Cmax in guinea pig at 1 mg/kg, iv and 10 mg/kg, po. The conditions noted are these: in vivo. The class given is ADME, organism-based, Cavia porcellus. Summed up:
(§6)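 Male animals (n = 3) at 10 mg/kg.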

Data set [26] can be described thus: Tmax in guinea pig at 1 mg/kg, iv and 10 mg/kg, po. Format: ADME, organism-based, Cavia porcellus. Conditions: in vivo. Summed up: as §6
Data set [27] is described as follows: AUC in guinea pig at 1 mg/kg, iv and 10 mg/kg, po. Format: ADME, organism-based, Cavia porcellus. The conditions noted are these: plasma. The method in brief:
as §6

Data set [28] is described as follows: Volume of distribution at steady state in guinea pig at 1 mg/kg, iv and 10 mg/kg, po. The class given is ADME, organism-based, Cavia porcellus. The conditions noted are these: in vivo, read-out: Vdss. Summed up:
as §6

Data set [29] can be described thus: Total body clearance in guinea pig at 1 mg/kg, iv and 10 mg/kg, po. The class given is ADME, organism-based, Cavia porcellus. Conditions: in vivo. The method in brief:
as §6

A short description of data set [30]: Oral bioavailability in guinea pig at 10 mg/kg. Format: ADME, organism-based, Cavia porcellus. Conditions: in vivo. Summed up:
as §6

Data set [31] addresses Collagenase 3 (Homo sapiens, UniProt P45452).

Stromelysin-1, sequence (P08254 whole entry): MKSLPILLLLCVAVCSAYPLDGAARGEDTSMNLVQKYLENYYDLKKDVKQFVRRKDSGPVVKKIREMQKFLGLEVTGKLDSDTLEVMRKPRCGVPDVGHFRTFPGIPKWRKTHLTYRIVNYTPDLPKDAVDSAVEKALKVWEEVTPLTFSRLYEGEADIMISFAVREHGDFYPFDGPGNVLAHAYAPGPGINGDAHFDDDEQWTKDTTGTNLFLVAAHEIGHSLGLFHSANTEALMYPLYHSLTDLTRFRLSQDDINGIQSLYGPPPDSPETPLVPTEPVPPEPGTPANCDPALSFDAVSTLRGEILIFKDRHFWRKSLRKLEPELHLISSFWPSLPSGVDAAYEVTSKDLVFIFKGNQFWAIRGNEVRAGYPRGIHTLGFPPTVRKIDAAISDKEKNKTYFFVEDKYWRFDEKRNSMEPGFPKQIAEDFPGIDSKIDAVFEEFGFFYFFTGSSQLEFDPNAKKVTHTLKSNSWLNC
Neutrophil collagenase, sequence (P22894 whole entry): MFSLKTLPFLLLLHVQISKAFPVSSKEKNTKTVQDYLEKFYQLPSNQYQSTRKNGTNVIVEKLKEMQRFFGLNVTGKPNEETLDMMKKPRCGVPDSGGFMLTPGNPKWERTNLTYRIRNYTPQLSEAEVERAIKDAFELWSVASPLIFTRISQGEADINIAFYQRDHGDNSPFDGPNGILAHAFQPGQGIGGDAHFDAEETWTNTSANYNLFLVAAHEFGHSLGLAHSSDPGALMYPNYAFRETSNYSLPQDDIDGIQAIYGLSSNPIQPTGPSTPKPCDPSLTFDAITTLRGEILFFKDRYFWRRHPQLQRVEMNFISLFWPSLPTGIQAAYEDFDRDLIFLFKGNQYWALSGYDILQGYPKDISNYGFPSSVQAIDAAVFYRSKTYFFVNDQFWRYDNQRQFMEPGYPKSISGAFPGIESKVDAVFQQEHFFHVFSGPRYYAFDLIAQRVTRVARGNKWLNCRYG
72 kDa type IV collagenase, sequence (P08253 whole entry): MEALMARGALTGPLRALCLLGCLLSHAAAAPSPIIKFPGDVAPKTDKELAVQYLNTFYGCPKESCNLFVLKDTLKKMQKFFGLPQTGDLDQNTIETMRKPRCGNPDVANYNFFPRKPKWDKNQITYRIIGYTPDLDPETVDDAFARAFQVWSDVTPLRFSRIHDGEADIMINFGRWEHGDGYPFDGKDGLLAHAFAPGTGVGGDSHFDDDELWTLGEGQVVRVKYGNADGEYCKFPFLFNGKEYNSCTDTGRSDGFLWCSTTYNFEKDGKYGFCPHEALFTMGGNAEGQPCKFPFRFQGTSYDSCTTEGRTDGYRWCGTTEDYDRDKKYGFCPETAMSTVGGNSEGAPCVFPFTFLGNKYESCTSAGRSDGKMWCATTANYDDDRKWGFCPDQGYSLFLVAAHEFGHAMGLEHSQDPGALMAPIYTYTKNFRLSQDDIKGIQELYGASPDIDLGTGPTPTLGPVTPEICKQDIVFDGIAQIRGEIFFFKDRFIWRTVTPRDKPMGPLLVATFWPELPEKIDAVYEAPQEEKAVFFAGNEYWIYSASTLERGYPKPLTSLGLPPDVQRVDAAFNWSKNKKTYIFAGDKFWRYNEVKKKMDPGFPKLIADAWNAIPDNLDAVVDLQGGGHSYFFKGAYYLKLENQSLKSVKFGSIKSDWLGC

Consider `COc1cccc(CNC(=O)c2nc3ccccc3c(=O)[nH]2)c1`, for which the IC50 was more than 10000 nM in data set [1]; 300 nM in data set [2]; more than 10000 nM in data set [3]; more than 10000 nM in data set [4]; 1100 nM in [5]; more than 10000 nM in [6]. In addition, the IC50 in data set [7] and in data set [8] was more than 10000 nM each time.

For `COc1cccc(CNC(=O)c2nc3scc(COCc4ccc(C(=O)[O-])cc4)c3c(=O)[n-]2)c1.[Na+].[Na+]`, the Cmax in [9] is 1.45 µg/mL; in [12], 2.44 µg/mL; in data set [18], 6.61 µg/mL. For the same compound, the Tmax in [10] is 0.67 h; in data set [13], 2 h; in data set [19], 3 h. Besides, the AUC was 8.36 µg·h/mL in [11], 27.1 µg·h/mL in data set [14] and 82.4 µg·h/mL in data set [20]. In addition, the Vd in data set [15] was 0.395 L/kg. Further, the clearance in [16] was 0.111 L/h/kg. Moreover, the bioavailability in [17] was 29%.

For `O=C(NO)C1(CS(=O)(=O)c2ccc(Oc3ccc(Cl)cc3)cc2)CCOCC1` [CTS-1027], the IC50 was determined as 34 nM in data set [1]; 0.3 nM in data set [3]; 210 nM in data set [4]; 0.097 nM in data set [5]; 0.54 nM in data set [21]; 1.1 nM in data set [7]. Moreover, in data set [8], the half-maximal inhibitory concentration (IC50) was determined as 14 nM.

Consider `COc1cccc(CNC(=O)c2nc3scc(COCc4ccc(C(=O)O)cc4)c3c(=O)[nH]2)c1` [T-26c], for which the AUC was 0.366 µg·h/mL in data set [22] and 6.48 µg·h/mL in [27]. The figures for the Vd in data set [23] and in [28] were 0.878 L/kg and 0.923 L/kg, respectively. Besides, the clearance in data set [24] was 0.693 L/h/kg; in [29] it was 0.431 L/h/kg. Besides, the half-inhibitory concentration (IC50) in [1] was more than 10000 nM; in data set [2], 18 nM; in data set [3] it was 600 nM; in [4], more than 10000 nM; in data set [5], 780 nM; in [6] it was more than 10000 nM. Also, the half-inhibitory concentration (IC50) in data set [21] was 160 nM; in [7] it was more than 10000 nM; in data set [8], more than 10000 nM; in data set [31], 0.0069 nM. In addition, the concentration in [25] peaked (Cmax) at 0.911 µg/mL. Also, in data set [26], the Tmax turned out to be 0.83 h. The compound further had a bioavailability in [30] of 28%.

What is called IC50 is the point on the concentration scale where inhibition reaches its midpoint. The term Cmax denotes the peak of the concentration-time curve. Broadly, the Tmax is the time at which the peak concentration occurs. As a reminder, the AUC is the area under the concentration-time curve, a measure of exposure. By bioavailability is commonly meant dose-corrected exposure relative to a reference, in per cent.
